Experimental data: ChEMBL document CHEMBL5385894, “The discovery of 12β-methyl-17-epi-18-nor-bile acids as potent and selective TGR5 agonists” (Eur J Med Chem, 2023)
Calls of active or inactive are those of the source. No cut-off for these calls is given here.

Columns and labels:
[1] = target: T1, G-protein coupled bile acid receptor 1 (Homo sapiens) (UniProt Q8TDU6); assay: Agonist activity at human TGR5 expressed in HEK293 cells at 10 uM incubated for 30 mins by SEAP reporter gene based assay relative to control; format: functional, cell-based
T1 sequence (whole entry): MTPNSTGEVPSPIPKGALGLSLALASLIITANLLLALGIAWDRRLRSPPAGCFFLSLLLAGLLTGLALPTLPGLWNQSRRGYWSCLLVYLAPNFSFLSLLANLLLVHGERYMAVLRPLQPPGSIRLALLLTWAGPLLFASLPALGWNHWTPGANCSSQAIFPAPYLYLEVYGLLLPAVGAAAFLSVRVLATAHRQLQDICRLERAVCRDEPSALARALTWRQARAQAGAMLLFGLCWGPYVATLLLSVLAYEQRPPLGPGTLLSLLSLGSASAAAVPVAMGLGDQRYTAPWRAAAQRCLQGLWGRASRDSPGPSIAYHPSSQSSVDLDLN
Procedure, shortened: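 293T/17 cells reverse-transfected with human TGR5 on reporter strips (3.8 × 10^4 cells/well, 20 h), then moved to serum-free DMEM stimulation medium with 1% DMSO. Compound at 10 µM in triplicate, 30 min on the bench, then 7 h at 37 °C. Medium heated 65 °C 30 min, SEAP substrate added, luminescence read. Efficacy is basal-subtracted RLU as % of 10 µM LCA. Mean ± SD of ≥2 independent experiments.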

[2] = target: T2, Bile acid receptor (Homo sapiens) (UniProt Q96RI1); assay: Agonist activity at FXR (unknown origin) at 10 uM relative to control
T2 sequence (whole entry): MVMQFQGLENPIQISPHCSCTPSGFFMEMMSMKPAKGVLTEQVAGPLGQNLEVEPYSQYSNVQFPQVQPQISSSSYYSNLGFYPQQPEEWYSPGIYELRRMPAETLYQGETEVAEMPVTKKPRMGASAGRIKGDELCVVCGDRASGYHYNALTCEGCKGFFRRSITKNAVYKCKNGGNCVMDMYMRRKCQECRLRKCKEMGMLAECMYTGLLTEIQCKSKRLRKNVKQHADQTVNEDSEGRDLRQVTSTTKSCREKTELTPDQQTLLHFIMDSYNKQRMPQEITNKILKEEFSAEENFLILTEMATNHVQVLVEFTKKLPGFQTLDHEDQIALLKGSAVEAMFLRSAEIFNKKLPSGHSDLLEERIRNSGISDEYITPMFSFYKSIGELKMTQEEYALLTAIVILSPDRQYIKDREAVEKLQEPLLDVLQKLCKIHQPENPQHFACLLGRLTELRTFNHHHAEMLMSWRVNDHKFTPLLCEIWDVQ
Procedure, shortened: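 Nuclear hormone receptor (NHR) transactivation screen at FXR run by Eurofins DiscoverX; test agents at 10 µM.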

[3] = target: T3, G-protein coupled bile acid receptor 1 (Homo sapiens, UniProt Q8TDU6); assay: Agonist activity at human TGR5 expressed in HEK293 cells incubated for 30 mins by SEAP reporter gene based assay; format: functional, cell-based
T3 sequence (Q8TDU6 whole entry): T1 sequence (whole entry)
Procedure, shortened: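 Human TGR5 reverse-transfected 293T/17 cells in serum-free stimulation medium with 1% DMSO received a concentration series in triplicate, 30 min at bench then 7 h at 37 °C, 5% CO2. SEAP luminescence was read after heat inactivation at 65 °C. Response is % of 10 µM LCA, fitted by four-parameter unconstrained nonlinear regression to give EC50. Mean ± SD of three independent experiments.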

| Structure (SMILES) | Activity [1] | Activity ([1]; filed as agonist) [%] | further results |
| --- | --- | --- | --- |
| C[C@H](CCC(=O)O)[C@H]1CC[C@@H]2[C@@H]1[C@H](C)C[C@H]1[C@H]2[C@H](O)C[C@@H]2C[C@H](O)CC[C@@]21C | inactive | – | – |
| CC[C@H]1[C@@H](O)[C@H]2[C@@H]3CC[C@@H]([C@H](C)CCC(=O)O)[C@H]3[C@H](C)C[C@@H]2[C@@]2(C)CC[C@@H](O)C[C@@H]12 | – | 62 | Activity [2]: 31% |
| CC[C@H]1[C@@H](O)[C@H]2[C@@H]3CC[C@H]([C@H](C)CC(=O)NCCS(=O)(=O)O)[C@H]3[C@H](C)C[C@@H]2[C@@]2(C)CC[C@@H](O)C[C@@H]12 | inactive | – | – |
| C[C@H](CCCC(=O)NCCS(=O)(=O)O)[C@@H]1CC[C@@H]2[C@@H]1[C@H](C)C[C@H]1[C@H]2[C@H](O)C[C@@H]2C[C@H](O)CC[C@@]21C | – | 62 | – |
| C[C@@H]1C[C@H]2[C@H]([C@@H]3CC[C@@H]([C@H](C)C(=O)NCCS(=O)(=O)O)[C@H]31)[C@H](O)C[C@@H]1C[C@H](O)CC[C@@]12C | – | 56 | – |
| C[C@H](CC(=O)NCCS(=O)(=O)O)[C@@H]1CC[C@@H]2[C@@H]1[C@H](C)C[C@H]1[C@H]2[C@H](O)C[C@@H]2C[C@H](O)CC[C@@]21C | 7% | – | – |
| CC[C@H]1[C@@H](O)[C@H]2[C@@H]3CC[C@@H]([C@H](C)C(=O)NCCS(=O)(=O)O)[C@H]3[C@H](C)C[C@@H]2[C@@]2(C)CC[C@@H](O)C[C@@H]12 | – | 61 | – |
| CC[C@H]1[C@@H](O)[C@H]2[C@@H]3CC[C@H]([C@H](C)CCCC(=O)NCCS(=O)(=O)O)[C@H]3[C@H](C)C[C@@H]2[C@@]2(C)CC[C@@H](O)C[C@@H]12 | inactive | – | – |
| C[C@H](CCCC(=O)O)[C@H]1CC[C@@H]2[C@@H]1[C@H](C)C[C@H]1[C@H]2[C@H](O)C[C@@H]2C[C@H](O)CC[C@@]21C | inactive | – | – |
| CC[C@H]1[C@@H](O)[C@H]2[C@@H]3CC[C@H]([C@H](C)CCCC(=O)O)[C@H]3[C@H](C)C[C@@H]2[C@@]2(C)CC[C@@H](O)C[C@@H]12 | – | 54 | – |
| CC[C@H]1[C@@H](O)[C@H]2[C@@H]3CC[C@H]([C@H](C)CC(=O)O)[C@H]3[C@H](C)C[C@@H]2[C@@]2(C)CC[C@@H](O)C[C@@H]12 | 11% | – | – |
| CC[C@H]1[C@@H](O)[C@H]2[C@@H]3CC[C@H]([C@H](C)CCC(=O)NCCS(=O)(=O)O)[C@H]3[C@H](C)C[C@@H]2[C@@]2(C)CC[C@@H](O)C[C@@H]12 | – | 99 | EC50 [3]: 5200 nM |
| CC[C@H]1[C@@H](O)[C@H]2[C@@H]3CC[C@@H]([C@H](C)CCCC(=O)O)[C@H]3[C@H](C)C[C@@H]2[C@@]2(C)CC[C@@H](O)C[C@@H]12 | – | 69 | Activity [2]: 23% |
| CC[C@H]1[C@@H](O)[C@H]2[C@@H]3CC[C@@H]([C@H](C)CC(=O)O)[C@H]3[C@H](C)C[C@@H]2[C@@]2(C)CC[C@@H](O)C[C@@H]12 | – | 42 | – |
| CC[C@H]1[C@@H](O)[C@H]2[C@@H]3CC[C@@H]([C@H](C)C(=O)O)[C@H]3[C@H](C)C[C@@H]2[C@@]2(C)CC[C@@H](O)C[C@@H]12 | 10% | – | – |
| C[C@H](CCCC(=O)O)[C@@H]1CC[C@@H]2[C@@H]1[C@H](C)C[C@H]1[C@H]2[C@H](O)C[C@@H]2C[C@H](O)CC[C@@]21C | 26% | – | – |
| CC[C@H]1[C@@H](O)[C@H]2[C@@H]3CC[C@H]([C@H](C)CCC(=O)O)[C@H]3[C@H](C)C[C@@H]2[C@@]2(C)CC[C@@H](O)C[C@@H]12 | 33% | – | – |
| C[C@H](CC(=O)O)[C@@H]1CC[C@@H]2[C@@H]1[C@H](C)C[C@H]1[C@H]2[C@H](O)C[C@@H]2C[C@H](O)CC[C@@]21C | 4% | – | – |
| CC[C@H]1[C@@H](O)[C@H]2[C@@H]3CC[C@@H]([C@H](C)CCC(=O)NCCS(=O)(=O)O)[C@H]3[C@H](C)C[C@@H]2[C@@]2(C)CC[C@@H](O)C[C@@H]12 | – | 99 | EC50 [3]: 310 nM |
| C[C@H](CCCCC(=O)O)[C@H]1CC[C@@H]2[C@@H]1[C@H](C)C[C@H]1[C@H]2[C@H](O)C[C@@H]2C[C@H](O)CC[C@@]21C | inactive | – | – |
| C[C@@H]1C[C@H]2[C@H]([C@@H]3CC[C@@H]([C@H](C)C(=O)O)[C@H]31)[C@H](O)C[C@@H]1C[C@H](O)CC[C@@]12C | 4% | – | – |
| CC[C@H]1[C@@H](O)[C@H]2[C@@H]3CC[C@@H]([C@H](C)CCCC(=O)NCCS(=O)(=O)O)[C@H]3[C@H](C)C[C@@H]2[C@@]2(C)CC[C@@H](O)C[C@@H]12 | – | 99 | EC50 [3]: 270 nM |
| C[C@H](CCC(=O)NCCS(=O)(=O)O)[C@@H]1CC[C@@H]2[C@@H]1[C@H](C)C[C@H]1[C@H]2[C@H](O)C[C@@H]2C[C@H](O)CC[C@@]21C | – | 61 | – |
| CC[C@H]1[C@@H](O)[C@H]2[C@@H]3CC[C@@H]([C@H](C)CC(=O)NCCS(=O)(=O)O)[C@H]3[C@H](C)C[C@@H]2[C@@]2(C)CC[C@@H](O)C[C@@H]12 | – | 42 | – |
| C[C@H](CCCCC(=O)O)[C@@H]1CC[C@@H]2[C@@H]1[C@H](C)C[C@H]1[C@H]2[C@H](O)C[C@@H]2C[C@H](O)CC[C@@]21C | – | 43 | – |
